{"source": "ChEMBL document CHEMBL1121953", "about": "“Carbon-7 substituted actinomycin D analogues as improved antitumor agents: synthesis and DNA-binding and biological properties” (J Med Chem, 1982)", "key": {"[1]": {"test": "Therapeutic Index measured as the MTD/MED ratio compared to that of compound 4", "settings": "read-out: Therapeutic index", "outline": "(§1)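 Therapeutic index is MTD/MED, with ip dosing in 10% dimethyl sulfoxide-saline on a qd 1-4 or q4d 1, 5, 9 schedule. MED is the dose giving a 40% increase in life span over control in P-388-bearing mice. MTD is the LD10 in tumor-free male CDF1 mice (18-23 g) over 21 days, read from a log dose vs. percent mortality plot and averaged over 2-3 experiments.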"}, "[2]": {"test": "Therapeutic Index measured as the MTD/MED ratio compared to that of compound 3", "settings": "read-out: Therapeutic index", "outline": "as §1"}, "[3]": {"organism": "Homo sapiens", "test": "(§2) In vitro growth inhibitory activity against human lymphoblastic leukemia cells", "assay_type": "functional", "settings": "read-out: ID50 (the source's name)", "outline": "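CCRF-CEM human lymphoblastic leukemia cells in log-phase growth; compounds dissolved in Me₂SO, final growth medium 1% Me₂SO.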"}, "[4]": {"test": "In vitro growth inhibitory activity for effect on melting temperature of DNA was determined", "outline": "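DNA thermal denaturation; ΔTm = Tm of DNA-drug complex minus Tm of DNA. Drug 1.4×10⁻⁴ M, DNA (P) 1.4×10⁻³ M in 0.01 M phosphate buffer pH 7.0 with 5×10⁻³ M EDTA and 5% dimethyl sulfoxide.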"}, "[5]": {"system": "P388", "test": "Antitumor activity against P-388 lymphocytic leukemia in CDF1 hybrid male mice measured as percent increase in lifespan( 1.8 mg/kg),ip", "assay_type": "functional", "settings": "Mus musculus", "outline": "(§3)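 Male CDF1 mice (18-23 g) were inoculated ip with 10⁶ P-388 cells on day 0. Drug was given ip in 10% dimethyl sulfoxide-saline on days 1, 5 and 9. Test solutions were kept at 0-4 °C, protected from light, and checked periodically for stability and homogeneity by TLC and HPLC. Read-out was survival, median survival time, increase in life span and tumor-free cures per 7 animals.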"}, "[6]": {"system": "P388", "test": "Minimum effective dose was determined compared to 7-(2,3-Epoxypropoxy)-actinomycin D against P-388 leukemia in mice(4 days)", "assay_type": "functional, Mus musculus", "outline": "(§4)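 MED was the dose (mg/kg) giving a 40% increase in life span over control in mice bearing ip P-388 leukemia. Drug was given ip in 10% dimethyl sulfoxide-saline on a q4d 1, 5, 9 (three injections) or qd 1-4 (four injections) schedule.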"}, "[7]": {"system": "P388", "test": "Antitumor activity against P-388 lymphocytic leukemia in CDF1 hybrid male mice measured as median survival time (0.15 mg/kg),ip", "assay_type": "functional, Mus musculus", "outline": "as §3"}, "[8]": {"system": "P388", "test": "Number of mice with P-388 lymphocytic leukemia cured(0.15 mg/kg),ip.; 0/7", "assay_type": "functional, Mus musculus", "outline": "as §3"}, "[9]": {"system": "P388", "test": "Maximum tolerated dose was determined compared to 7-(2,3-Epoxypropoxy)-actinomycin D against P-388 leukemia in mice(3 days)", "assay_type": "functional, Mus musculus", "outline": "(§5)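 Tumor-free male CDF1 mice (18-23 g) received a broad dose range ip in 10% dimethyl sulfoxide-saline, either on days 1, 5, 9 (three injections) or on 4 successive days (qd 1-4). Deaths were recorded over 21 days. MTD was the dose lethal to 10% (LD10), taken from a plot of log dose vs percent mortality. Average of two experiments.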"}, "[10]": {"system": "P388", "test": "Maximum tolerated dose was determined compared to 7-(2,3-Epoxypropoxy)-actinomycin D against P-388 leukemia in mice(4 days)", "assay_type": "functional, Mus musculus", "outline": "as §5"}, "[11]": {"system": "P388", "test": "Antitumor activity against P-388 lymphocytic leukemia in CDF1 hybrid male mice measured as median survival time ( 1.2 mg/kg),ip", "assay_type": "functional, Mus musculus", "outline": "as §3"}, "[12]": {"system": "P388", "test": "Antitumor activity against P-388 lymphocytic leukemia in CDF1 hybrid male mice measured as percent increase in lifespan( 0.6 mg/kg),ip", "assay_type": "functional", "settings": "Mus musculus", "outline": "as §3"}, "[13]": {"system": "P388", "test": "Number of mice with P-388 lymphocytic leukemia cured.( 0.3 mg/kg),ip; 0/7", "assay_type": "functional, Mus musculus"}, "[14]": {"system": "P388", "test": "Antitumor activity against P-388 lymphocytic leukemia in CDF1 hybrid male mice measured as median survival time (1.8 mg/kg),ip", "assay_type": "functional, Mus musculus", "outline": "as §3"}, "[15]": {"system": "P388", "test": "Number of mice with P-388 lymphocytic leukemia cured.( 0.6 mg/kg),ip; 0/7", "assay_type": "functional, Mus musculus"}, "[16]": {"system": "P388", "test": "Number of mice with P-388 lymphocytic leukemia cured( 3 mg/kg),ip; 0/7", "assay_type": "functional, Mus musculus", "outline": "as §3"}, "[17]": {"system": "P388", "test": "Antitumor activity against P-388 lymphocytic leukemia in CDF1 hybrid male mice measured as median survival time (3 mg/kg),ip", "assay_type": "functional, Mus musculus", "outline": "as §3"}, "[18]": {"system": "P388", "test": "Antitumor activity against P-388 lymphocytic leukemia in CDF1 hybrid male mice measured as percent increase in lifespan( 0.15 mg/kg),ip", "assay_type": "functional", "settings": "Mus musculus", "outline": "as §3"}, "[19]": {"system": "P388", "test": "Minimum effective dose was determined compared to 7-(2,3-Epoxypropoxy)-actinomycin D against P-388 leukemia in mice(3 days)", "assay_type": "functional, Mus musculus", "set-up": "unit: mg/kg", "outline": "as §4"}, "[20]": {"system": "P388", "test": "Antitumor activity against P-388 lymphocytic leukemia in CDF1 hybrid male mice measured as percent increase in lifespan(0.3 mg/kg),ip", "assay_type": "functional, Mus musculus", "outline": "as §3"}, "[21]": {"system": "P388", "test": "Antitumor activity against P-388 lymphocytic leukemia in CDF1 hybrid male mice measured as median survival time ( 0.6 mg/kg),ip", "assay_type": "functional, Mus musculus", "outline": "as §3"}, "[22]": {"system": "P388", "test": "Antitumor activity against P-388 lymphocytic leukemia in CDF1 hybrid male mice measured as percent increase in lifespan( 1.2 mg/kg),ip", "assay_type": "functional", "settings": "Mus musculus", "outline": "as §3"}, "[23]": {"system": "P388", "test": "Antitumor activity against P-388 lymphocytic leukemia in CDF1 hybrid male mice measured as median survival time (0.3 mg/kg),ip", "assay_type": "functional, Mus musculus", "outline": "as §3"}, "[24]": {"system": "P388", "test": "Number of mice with P-388 lymphocytic leukemia cured.(1.8 mg/kg),ip; 0/7", "assay_type": "functional, Mus musculus"}, "[25]": {"system": "P388", "test": "Number of mice with P-388 lymphocytic leukemia cured(1.2 mg/kg),ip; 0/7", "assay_type": "functional, Mus musculus", "outline": "as §3"}, "[26]": {"organism": "Homo sapiens", "test": "as §2", "assay_type": "functional", "settings": "read-out: ID50 (the source's name)", "outline": "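Human CCRF-CEM lymphoblastic leukemia cells were used in log-phase growth. Compounds were dissolved in Me2SO, and the final growth medium contained 1% Me2SO. Test solution homogeneity was checked by TLC and HPLC at each test.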", "remark": "listed apart in the source"}, "[27]": {"system": "P388", "test": "Antitumor activity against P-388 lymphocytic leukemia in CDF1 hybrid male mice measured as percent increase in lifespan( 3 mg/kg),ip", "assay_type": "functional", "settings": "Mus musculus", "outline": "as §3"}}, "data": [{"smiles": "Cc1c2oc3c(C)c(OCC(O)CO)cc(C(=O)N[C@@H]4C(=O)N[C@H](C(C)C)C(=O)N5CCC[C@H]5C(=O)N(C)CC(=O)N(C)[C@@H](C(C)C)C(=O)O[C@@H]4C)c3nc-2c(C(=O)N[C@@H]2C(=O)N[C@H](C(C)C)C(=O)N3CCC[C@H]3C(=O)N(C)CC(=O)N(C)[C@@H](C(C)C)C(=O)O[C@@H]2C)c(N)c1=O", "note": "(stereo not given in full)", "values": [{"measurement": "selectivity ratio", "setting": "[1]", "value": 6}, {"measurement": "selectivity ratio", "setting": "[2]", "value": 12}]}, {"smiles": "CCN(CC)C(=O)c1c2nc3c(C(=O)N(CC)CC)cc(OCC4CO4)c(C)c3oc-2c(C)c(=O)c1N", "note": "(stereo not given)", "values": [{"measurement": "IC50", "setting": "[3]", "value": 9, "unit": "µg/mL"}, {"measurement": "DNA melting temperature shift (ΔTm)", "setting": "[4]", "value": 0, "unit": "°C"}]}, {"smiles": "Cc1c2oc3c(C)c(OCC4CO4)cc(C(=O)N[C@H]4C(=O)N[C@@H](C(C)C)C(=O)N5CCC[C@H]5C(=O)N(C)CC(=O)N(C)[C@@H](C(C)C)C(=O)O[C@H]4C)c3nc-2c(C(=O)N[C@H]2C(=O)N[C@@H](C(C)C)C(=O)N3CCC[C@H]3C(=O)N(C)CC(=O)N(C)[C@@H](C(C)C)C(=O)O[C@H]2C)c(N)c1=O", "note": "(stereo not given in full)", "values": [{"measurement": "DNA melting temperature shift (ΔTm)", "setting": "[4]", "value": 6, "unit": "°C"}]}, {"smiles": "CCN(CC)C(=O)c1c2nc3c(C(=O)N(CC)CC)cc(OCC(O)CO)c(C)c3oc-2c(C)c(=O)c1N", "note": "(stereo not given)", "values": [{"measurement": "IC50", "setting": "[3]", "value": "~10", "unit": "µg/mL"}, {"measurement": "DNA melting temperature shift (ΔTm)", "setting": "[4]", "value": 0, "unit": "°C"}]}, {"smiles": "Cc1c2oc3c(C)c(O)c(N)c(C(=O)N[C@@H]4C(=O)N[C@H](C(C)C)C(=O)N5CCC[C@H]5C(=O)N(C)CC(=O)N(C)[C@@H](C(C)C)C(=O)O[C@@H]4C)c3nc-2c(C(=O)N[C@@H]2C(=O)N[C@H](C(C)C)C(=O)N3CCC[C@H]3C(=O)N(C)CC(=O)N(C)[C@@H](C(C)C)C(=O)O[C@@H]2C)cc1=O", "values": [{"measurement": "ILS at 1.8 mg/kg", "setting": "[5]", "value": 136, "unit": "%"}, {"measurement": "MED", "setting": "[6]", "value": 0.2}, {"measurement": "MST", "setting": "[7]", "value": 12, "unit": "days"}, {"measurement": "Cure", "setting": "[8]", "value": 0}, {"measurement": "MTD", "setting": "[9]", "value": 4.2}, {"measurement": "MTD", "setting": "[10]", "value": 2}, {"measurement": "MST", "setting": "[11]", "value": 25, "unit": "days"}, {"measurement": "ILS at 0.6 mg/kg", "setting": "[12]", "value": 89, "unit": "%"}, {"measurement": "Cure", "setting": "[13]", "value": 0}, {"measurement": "MST", "setting": "[14]", "value": 26, "unit": "days"}, {"measurement": "Cure", "setting": "[15]", "value": 0}, {"measurement": "Cure", "setting": "[16]", "value": 0}, {"measurement": "MST", "setting": "[17]", "value": 15, "unit": "days"}, {"measurement": "ILS at 0.15 mg/kg", "setting": "[18]", "value": 10, "unit": "%"}, {"measurement": "MED", "setting": "[19]", "value": 0.275}, {"measurement": "ILS", "setting": "[20]", "value": 55, "unit": "%"}, {"measurement": "MST", "setting": "[21]", "value": 21, "unit": "days"}, {"measurement": "ILS at 1.2 mg/kg", "setting": "[22]", "value": 127, "unit": "%"}, {"measurement": "MST", "setting": "[23]", "value": 17, "unit": "days"}, {"measurement": "Cure", "setting": "[24]", "value": 0}, {"measurement": "Cure", "setting": "[25]", "value": 0}, {"measurement": "IC50", "setting": "[26]", "value": 0.95, "unit": "µg/mL"}, {"measurement": "ILS at 3 mg/kg", "setting": "[27]", "value": 37, "unit": "%"}]}]}
